Assay results as given in ChEMBL document CHEMBL1149663, “Design, synthesis and biological evaluation of 1,4-benzodiazepine-2,5-dione-based HDAC inhibitors” (Bioorg Med Chem Lett, 2007).
Calls of active or inactive are those of the source. The calls are words filed in the database; no cut-off is given here.

Legend:
[1] = (§1) Antiproliferative activity against H661 cells after 48 hrs by XTT assay; assay type: functional, cell-based; conditions: Homo sapiens, NCI-H661, 48 h
Outline: (§2)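 Non-small cell lung cancer H661 cells were treated for 48 h, and proliferation was read by XTT assay as % of untreated control. Each analogue was run in three to four independent experiments, each in triplicate. IC50 was taken from the proliferation curves as the concentration giving 50% inhibition of proliferation.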

[2] = Antiproliferative activity against H661 cells at 5 uM after 48 hrs by XTT assay; assay type: functional, Homo sapiens, NCI-H661; outline: as §2
NCI-H661 = assay: as §1; assay type: functional, cell-based; conditions: Homo sapiens; outline: as §2

| SMILES | IC50 [1] [µM] | Activity [2] [%] | Activity (NCI-H661) |
| --- | --- | --- | --- |
| CC(/C=C/C(=O)NO)=C\[C@@H](C)C(=O)c1ccc(N(C)C)cc1 [TRICHOSTATIN] | 0.085 | – | – |
| O=C(CC/C=C/CN1C(=O)c2ccccc2N(Cc2ccccc2)C(=O)[C@@H]1Cc1ccccc1)NO | 8 | 80 | – |
| O=C(CCCCCN1C(=O)c2ccccc2N(Cc2ccccc2)C(=O)[C@@H]1Cc1ccccc1)NO | 6 | 40 | – |
| O=C(CCCCCN1C(=O)c2ccccc2N(Cc2cccc3ccccc23)C(=O)[C@@H]1Cc1ccccc1)NO | 16 | – | – |
| Cc1cc(C)cc(CN2C(=O)[C@H](Cc3ccccc3)N(CCCCCC(=O)NO)C(=O)c3ccccc32)c1 | 8 | 80 | – |
| Cc1cc(C)cc(CN2C(=O)[C@H](Cc3ccccc3)N(C/C=C/CCC(=O)NO)C(=O)c3ccccc32)c1 | 17 | – | – |
| CN1C(=O)[C@H](Cc2ccccc2)N(CCCCCC(=O)NO)C(=O)c2ccccc21 | – | – | inactive |
